Molecules are shown by their SMILES. Active and inactive are the calls of the source. The calls are words filed in the database; no cut-off is given here.

One data set relates to Saccharomyces cerevisiae. Description: Mutagenic activity in Saccharomyces cerevisiae after 3 hrs. The class given is ADME, organism-based. Conditions: in vivo. The gist of the method: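 Tested in a Saccharomyces cerevisiae strain engineered with three phenotypic readouts, with 3 hour incubation against DMSO vehicle.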
The test system of data set [1] is HuT78. Description: Cytotoxicity against human HUT78 cells assessed as LDH release at 10 mM after 48 hrs.
Data set [2] deals with HuT78. Description: Cytotoxicity against human HUT78 cells assessed as LDH release at 100 nM after 48 hrs.
Data set [3] has as its system HuT78. Kind of data set: Induction of apoptosis in human HUT78 cells assessed as caspase 3/7 activation after 24 hrs by luminometry. It is filed as functional, cell-based. A digest of the protocol: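 Hut78 CTCL cells were plated and dosed immediately with ethanol vehicle, test agent, water, or sodium butyrate (positive control), then incubated 24 hours. Caspase-Glo lysis/substrate mix was added, and cleavage of the substrate by caspase 3/7 was read as luminescence. Ethanol-treated cells served as the comparison.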

Consider `Cc1cc2c(cc1C(=O)c1cc(C(=O)O)cc(C(=O)O)c1)C(C)(C)CCC2(C)C`, for which the Activity entry in the data set on Saccharomyces cerevisiae is recorded as “Non-toxic”. Same read-out and setting: the value for `Cc1cc2c(cc1C(=O)c1cccc(C(=O)O)c1)C(C)(C)CCC2(C)C` was “Non-toxic”. On to `C=C(c1cc(C(=O)O)cc(C(=O)O)c1)c1cc2c(cc1C)C(C)(C)CCC2(C)C`, for which, in the data set on Saccharomyces cerevisiae, the Activity entry was “Non-toxic”. Same read-out and setting: then `C=C(c1ccc(C(=O)O)cc1)c1cc2c(cc1C)C(C)(C)CCC2(C)C` [BEXAROTENE], with “Non-toxic”.

For `Cc1cc2c(cc1C(=O)c1ccc(C(=O)O)cc1)C(C)(C)CCC2(C)C`, the Activity entry with Saccharomyces cerevisiae is given as “Non-toxic”.

For the compound `Cc1cc2c(cc1C(=O)c1ccc(C(=O)O)c([N+](=O)[O-])c1)C(C)(C)CCC2(C)C`, the Activity result in the data set with Saccharomyces cerevisiae is on record as “Non-toxic”. As to `Cc1cc2c(cc1C(=O)c1ccc(C(=O)O)c(F)c1)C(C)(C)CCC2(C)C`, in the data set with Saccharomyces cerevisiae, the Activity entry is on record as “Non-toxic”. `NC(=O)NO` [HYDROXYUREA]: the Activity with HuT78 [1] amounted to 97%. Take `Cc1cc2c(cc1C(=O)c1ccc(C(=O)O)cc1F)C(C)(C)CCC2(C)C`: the result with HuT78 [2] was Active. The Activity entry in the data set with Saccharomyces cerevisiae is “Non-toxic”. Besides, in the data set on HuT78 [3], the outcome was inactive.

The values above are taken from ChEMBL document CHEMBL1154189 (J Med Chem, 2009).
